# Hits are enriched below; roughly 3.1% of the tested compounds scored in any of these assays.
# Lipid droplet = modulators of hepatic lipid droplet formation | inhibition, % at 6.5 µM | AID 1656 | 0.4% of 240,000 active | AML12 mouse hepatocytes, oleate lipid droplets, BODIPY imaging;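 active means lipid droplet intensity inhibited by at least 50%, with more than 500 cells counted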
#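 Material: mouse AML12 hepatocyte cell line, fixed after treatment; Timing: compound with oleate, overnight; Technique: high-content imaging of BODIPY-stained droplets and DAPI nuclei; Probe or stimulus: oleate, 100 µM final; Dosing: compound at 6.5 µM only.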
# aDG glyco act = alpha-DG glycosylation activation | Pro5-aDG cells, alpha-DG glycosylation AlphaScreen (IIH6); 0% Pro5, 100% B10-LARGE cell signal | activation, % at 10 µM | 0.22% of 360,000 active | AID 624168;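 active means activation of at least 8% versus controls, or a plate z-score of at least 8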;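 further: Pro5 are CHO cells carrying HIG-tagged alpha-DG that lacks glycosylation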
# ADAM10 inh = inhibitors of human ADAM10. O14672. recombinant ADAM10, EDANS/DABCYL FRET peptide cleavage, 3 h. inhibition, % at 7 µM. 0.62% of 370,000 active. AID 720582;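 active means inhibition above a per-campaign cutoff equal to the mean of compounds falling between control-based bounds plus 3 SD, cut at about 20% in these data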;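 further: 0% = DMSO wells while the 100% control is not disclosed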
# Target sequence (O14672 214-748 limits assumed): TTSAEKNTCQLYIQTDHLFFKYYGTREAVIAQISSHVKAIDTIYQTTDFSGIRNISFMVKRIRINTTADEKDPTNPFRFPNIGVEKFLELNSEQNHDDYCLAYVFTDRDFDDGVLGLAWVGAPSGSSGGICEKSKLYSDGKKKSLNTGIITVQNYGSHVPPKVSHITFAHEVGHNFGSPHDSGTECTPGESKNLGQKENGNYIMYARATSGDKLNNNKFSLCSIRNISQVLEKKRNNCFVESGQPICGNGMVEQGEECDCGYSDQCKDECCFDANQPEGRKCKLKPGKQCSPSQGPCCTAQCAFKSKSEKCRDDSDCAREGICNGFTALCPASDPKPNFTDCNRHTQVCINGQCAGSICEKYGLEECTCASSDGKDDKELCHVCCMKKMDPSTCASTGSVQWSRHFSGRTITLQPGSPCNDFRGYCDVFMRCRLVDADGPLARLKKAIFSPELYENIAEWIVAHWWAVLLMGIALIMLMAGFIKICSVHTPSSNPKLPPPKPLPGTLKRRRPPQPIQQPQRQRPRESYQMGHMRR
# ADAM17 inh = inhibits human ADAM17. recombinant ADAM17, EDANS/DABCYL FRET peptide cleavage. P78536. inhibition, % at 6.95 µM. 0.83% of 370,000 active. AID 720648;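 active means inhibition above the mean of compounds lying between control limits plus 3 SD, set per campaign, cut at about 8.5% in these data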;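 further: 0% = DMSO-only wells as the low control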
# MPTP block = inhibitors of mitochondrial permeability transition pore | isolated mouse mitochondria, Ca2+ swelling absorbance, 30 min | inhibition, % at 10 µM | 1.4% of 360,000 active | AID 602449;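 active means inhibition of 50% or more, scaled per plate between neutral and stimulator controls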;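 further: 0% = DMSO wells given calcium and 100% = 1 mM EGTA wells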
# V-ATPase pH = regulators of yeast V-ATPase proton transport | S. cerevisiae, pHLuorin cytosolic pH fluorescence | response, % at 10 µM | 0.37% of 350,000 active | AID 504577; in the data active means response mostly above about 7.3%, no sharp cut-off; inactive means mostly below about 5.4%; further: actives read high
# VATPase regulator = regulators of yeast V-ATPase proton transport | shares compounds with V-ATPase pH | S. cerevisiae pHLuorin cytosolic pH | response, % at 10 µM | 2% of 980 active; in the data active means response above about 24%;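 further: plate controls were vehicle wells for no effect and positive control wells for full effect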
# Starred values were filed as active, the others as inactive; x = no result shown.
SMILES,Lipid droplet,aDG glyco act,ADAM10 inh,ADAM17 inh,MPTP block,V-ATPase pH,VATPase regulator
COC(C[C@@H](O)C[C@H](O)COCc1ccccc1)OC,-33.7,0.0,1.4,-2.3,0.0,31.0*,-1.3
Cc1ccc(CN2CCc3c(OCc4ccc(F)cc4)cccc3C2=O)cc1,7.1,1.1,4.1,3.5,24.6,1.9,x
CC(Oc1ccccc1)C(=O)NC1=NCCS1 (stereo unspecified),-2.0,-0.4,3.2,0.2,-4.0,7.3*,-2.3
C=CCN(CC#Cc1ccc(C(F)(F)F)cc1)CC=C,x,x,0.7,1.8,x,x,x
O=C(O)c1ccc(N2C(=O)/C(=C/C=C/c3ccccc3)SC2=S)cc1,-1.1,0.3,0.9,-0.9,1.2,-1.0,x
CCC(=O)NCC[C@@H]1CCc2ccc3c(c21)CCO3,x,x,-4.2,0.7,x,x,x
COc1ccc(CCNc2nc(-c3ccco3)cc(C(F)(F)F)n2)cc1OC,x,0.5,1.2,4.2,4.0,11.1*,1.5
O=C(Nc1ccc2[nH]c(=O)[nH]c2c1)c1cccc([N+](=O)[O-])c1,-6.3,0.1,5.2,2.6,-0.5,8.9*,-1.3
COc1ccc(N2CCN(C(=O)c3ccc(S(=O)(=O)N4CCCC4)cc3)CC2)cc1,-3.4,-0.2,-2.1,-6.2,-1.8,-5.2,x
Cc1cccc(NCCC(=O)c2ccc([N+](=O)[O-])cc2)c1C,-2.3,0.4,4.2,-1.0,0.6,95.9*,18.5
O=C(NCCc1ccccc1F)c1cc2ccccn2n1,x,x,-7.2,-1.6,x,x,x
COc1ccc(-c2cc(C(=O)NN=Cc3ccc(O)c(OC)c3)[nH]n2)cc1,x,x,-9.8,-0.6,x,x,x
Cc1ccc(C(=O)Nc2cccc([N+](=O)[O-])c2)cc1S(=O)(=O)Nc1cccc(C(=O)O)c1,2.3,-0.3,-4.7,-0.1,-1.0,8.9,x
COc1ccc(S[C@]2(C(=O)N3CCOCC3)CC(=O)N(c3ccc(C#N)cc3)[C@@H]2c2ccc(OC)cc2)cc1,x,x,11.0,4.9,x,x,x
O=C(NC1CCCC1)C1CCN(S(=O)(=O)c2ccc3[nH]c(=O)oc3c2)CC1,x,x,-6.7,-3.8,x,x,x
O=[N+]([O-])c1cccc(S(=O)(=O)Nc2ccc(S(=O)(=O)N3CCCC3)cc2)c1,11.7,0.0,2.6,-1.1,0.4,0.0,x
CC(OC(=O)Nc1cccc(Cl)c1)C(=O)O (stereo unspecified),4.6,0.0,2.4,0.7,-1.3,1.3,x
CCOC(OCC)P(=O)(CNC(c1ccccc1)(c1ccccc1)c1ccccc1)OCC (stereo unspecified),x,x,12.3,2.6,x,x,x
CCN(CC)C(=O)CC[C@@H]1CC[C@]2(CCCN(C(=O)C(C)(C)C)C2)O1,x,x,1.8,-1.5,x,x,x
CCCCN(C)CCCNC(=O)CN1C(=O)CSc2ccc(S(=O)(=O)N3CCOCC3)cc21,-3.4,1.7,0.8,-0.1,-1.9,9.5*,1.4
CCOC(=O)N=Nc1c(O)n(CC)c2ccccc12,12.9,-0.1,3.7,0.2,-0.3,-3.5,-1.8
Cc1cccc(CCNC(=O)Cn2ncc3c2-c2cc(C)ccc2OC3)c1,x,x,-0.6,0.9,x,x,x
C=CCN1C(=O)[C@H](CC(=O)NCCC(C)C)[C@@]2(C(=O)OCC)CCCC=C12,x,x,-6.5,-2.6,x,x,x
CC1(C)CC(=O)C(C(C2=C(O)CC(C)(C)CC2=O)c2cccs2)C(=O)C1 (stereo unspecified),x,0.3,x,x,19.0,10.7*,35.5*
C[C@@H](N)C(=O)Nc1ccc(Cl)cc1C(=O)c1ccc[nH]1,x,x,0.4,-1.9,x,x,x
SMILES,Lipid droplet,aDG glyco act,ADAM10 inh,ADAM17 inh,MPTP block,V-ATPase pH,VATPase regulator
N#Cc1c(NC(=O)Cn2nc(C(F)(F)F)c3c2CCCC3)sc2c1CCC2,x,0.1,0.9,1.9,12.0,10.2*,14.1
COc1ccc(CNS(=O)(=O)c2ccc(C3CNC(=O)C3)cc2)cc1 (stereo unspecified),18.9,0.0,0.0,-2.7,1.7,11.8*,2.5
O=C(N[C@H](C(=O)N1CCC[C@H]1C(=O)NCc1ccccc1)c1ccccc1)c1ccccc1,x,x,-7.2,-5.8,x,x,x
CCC(NC(=O)c1ccc2c(ccn2Cc2cccc(-c3ccccc3C(=O)O)c2)c1)c1ccccc1 (stereo unspecified),x,x,-8.0,-9.1,x,x,x
Cc1nn(CC(=O)OCC(=O)NCCc2ccc(F)cc2)c(C)c1[N+](=O)[O-],x,0.1,-5.5,-5.7,-0.5,9.9*,-4.4
COc1cccc(NC(=O)CN(C)S(=O)(=O)c2ccc3c(c2)NC(=O)CS3)c1,-18.9,-0.4,5.9,1.4,-0.6,11.7,3.5
O=C(Nc1ccc(S(=O)(=O)N2CCCC2)cc1)Nc1ccc(F)cc1F,-5.8,0.2,6.6,0.8,30.7,-3.5,x
CC1CN(C(=O)c2ccc(C(=O)c3ccccc3)cc2)CC(C)O1 (stereo unspecified),x,0.1,-6.6,0.0,0.0,10.6*,-1.7
Cc1cc(=O)c(C(=O)O)nn1-c1ccc(Cl)cc1,14.7,-0.1,3.0,-1.0,-0.4,3.0,-0.6
Cc1ccsc1-c1nc(CN(C)C(C2CC2)C2CC2)c(C)o1,14.5,0.2,-9.2,-3.7,-1.2,18.1*,0.5
COc1ccc(C(=O)Oc2c(C)occc2=O)cc1OC,4.4,0.5,5.6,-4.1,2.6,21.0*,0.6
Cc1ccccc1NC(=O)CSc1nnc2ccc(-c3cccnc3)nn12,x,0.4,-14.9,-4.7,-0.9,10.4*,4.9
CC[C@H](CCC(=O)N(c1ccccc1)c1ccccc1)c1ccc(C)cc1,x,x,1.2,-2.2,x,x,x
COCCn1c(SCC(=O)OC(C)C)nnc1-c1ccccc1,x,0.4,8.7,4.8,1.9,9.9*,0.1
COc1ccc(S(=O)(=O)N(CC(=O)NCc2ccccn2)Cc2ccccc2)cc1,-17.9,0.0,-4.9,-2.1,-0.3,-1.6,x
O=[N+]([O-])c1ccc2nc(-c3ccccc3)[nH]c2c1,4.3,-0.1,7.8,-1.1,46.6,0.0,x
COc1cccc(C(N)=O)c1,x,-0.7,-6.7,-0.1,-1.2,11.2*,0.3
COc1ccccc1CC(=O)NCCN1C(=O)C2C3C=CC(C3)C2C1=O (stereo unspecified),x,x,-5.1,-3.0,x,x,x
Cn1c(=O)c(-c2cc(Br)ccc2N)nc2ccccc21,-33.1,1.4,3.2,-3.6,-0.4,-0.7,4.8
COC(=O)[C@H](C)NC(=O)[C@@H]1CC=C[C@@H]2CCN(CCc3ccccc3)C(=O)[C@@H]21,x,x,-2.6,-0.9,x,x,x
O=C(COC(=O)c1cnc(Cl)c(Cl)c1)NCCC1=CCCCC1,2.6,0.0,7.3,1.9,1.4,65.3*,5.2
O=C1C=C(NCc2ccc(Cl)cc2Cl)C2(CCCCC2)O1,16.3,-0.2,6.2,2.1,11.6,10.2*,3.7
CC(C)(C)C(=O)N1CCN(c2ccnc3cc(Cl)ccc23)CC1,-0.6,0.1,3.2,-4.9,1.0,0.1,x
